Assay results published in ChEMBL document CHEMBL1122796, “Synthesis and antihypertensive activity of 6,7-disubstituted trans-4-amino-3,4-dihydro-2,2-dimethyl-2H-1-benzopyran-3-ols” (1984).

What was measured:
Assay type in all cases: functional
Rattus norvegicus [1] = test: Compound was evaluated for oral antihypertensive activity in spontaneously hypertensive rats at 0.3 mg/kg peroral administration
In short: (§1)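 Conscious spontaneously hypertensive rats (Okamoto-derived, 14-24 weeks old, systolic BP ≥180 mmHg), usually six per compound. Dosed orally by needle into the esophagus as a solution or suspension in 1% w/v methylcellulose; doses as free base. Systolic BP measured by tail cuff, restrained at 33.5 ± 0.5 °C, each reading a mean of ≥6 recordings, predose and at 1-6 h.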

Rattus norvegicus [2] = test: Compound was evaluated for oral antihypertensive activity in spontaneously hypertensive rats at 1 mg/kg peroral administration; in short: as §1
Rattus norvegicus [3] = test: Compound was evaluated for oral antihypertensive activity in spontaneously hypertensive rats at 10 mg/kg peroral administration; in short: as §1
Rattus norvegicus [4] = test: Compound was evaluated for oral antihypertensive activity in spontaneously hypertensive rats at 3 mg/kg peroral administration; in short: as §1
Rattus norvegicus [5] = test: Compound was evaluated for oral antihypertensive activity in spontaneously hypertensive rats at 0.01 mg/kg peroral administration; in short: as §1
Rattus norvegicus [6] = test: Compound was evaluated for oral antihypertensive activity in spontaneously hypertensive rats at 0.03 mg/kg peroral administration; in short: as §1
Rattus norvegicus [7] = test: Compound was evaluated for oral antihypertensive activity in spontaneously hypertensive rats at 0.1 mg/kg peroral administration; in short: as §1
Rattus norvegicus [8] = test: Compound was evaluated for antihypertensive activity in deoxy-corticosterone acetate (DOCA) treated hypertensive rats at 0.3 mg/kg peroral administration; details: route oral
Rattus norvegicus [9] = test: Compound was evaluated for antihypertensive activity in deoxy-corticosterone acetate (DOCA) treated hypertensive rats at 1 mg/kg peroral administration; details: route oral
Rattus norvegicus [10] = test: Compound was evaluated for antihypertensive activity in deoxy-corticosterone acetate (DOCA) treated hypertensive rats at 100 mg/kg peroral administration; details: route oral
Rattus norvegicus [11] = test: Compound was evaluated for antihypertensive activity in deoxy-corticosterone acetate (DOCA) treated hypertensive rats at 10 mg/kg peroral administration; details: route oral
Rattus norvegicus [12] = test: Compound was evaluated for oral antihypertensive activity in spontaneously hypertensive rats at 100 mg/kg peroral administration; in short: as §1
Rattus norvegicus [13] = test: Compound was evaluated for antihypertensive activity in deoxy-corticosterone acetate (DOCA) treated hypertensive rats at 3 mg/kg peroral administration; details: route oral

CC(=O)Nc1cc2c(cc1C(N)=O)[C@@H](N1CCCCC1)[C@H](O)C(C)(C)O2
Max fall in blood pressure (Rattus norvegicus [1]): 34 mmHg | Max fall in blood pressure (Rattus norvegicus [2]): 50 mmHg

CC(=O)Nc1cc2c(cc1[N+](=O)[O-])OC(C)(C)[C@@H](O)[C@@H]2N1CCCCC1
Max fall in blood pressure (Rattus norvegicus [3]): 89 mmHg | Max fall in blood pressure (Rattus norvegicus [4]): 44 mmHg

CC1(C)Oc2cc(N)c([N+](=O)[O-])cc2[C@@H](N2CCCCC2)[C@@H]1O
Max fall in blood pressure (Rattus norvegicus [5]): 14 mmHg | Max fall in blood pressure (Rattus norvegicus [6]): 71 mmHg | Max fall in blood pressure (Rattus norvegicus [7]): 110 mmHg | Max fall in blood pressure (Rattus norvegicus [1]): 111 mmHg

CC1(C)Oc2cc([N+](=O)[O-])c(N)cc2[C@@H](N2CCCCC2)[C@@H]1O
Max fall in blood pressure (Rattus norvegicus [1]): 42 mmHg | Max fall in blood pressure (Rattus norvegicus [2]): 67 mmHg

CC(=O)Nc1cc2c(cc1C#N)[C@@H](N1CCCC1)[C@H](O)C(C)(C)O2
Max fall in blood pressure (Rattus norvegicus [7]): 36 mmHg | Max fall in blood pressure (Rattus norvegicus [1]): 149 mmHg

CC(=O)Nc1cc2c(cc1[N+](=O)[O-])OC(C)(C)[C@@H](O)[C@@H]2N1CCCC1
Max fall in blood pressure (Rattus norvegicus [3]): 99 mmHg | Max fall in blood pressure (Rattus norvegicus [4]): 25 mmHg

CC1(C)Oc2cc([N+](=O)[O-])c(N)cc2[C@@H](N2CCCC2)[C@@H]1O
Max fall in blood pressure (Rattus norvegicus [7]): 22 mmHg | Max fall in blood pressure (Rattus norvegicus [1]): 83 mmHg | Max fall in blood pressure (Rattus norvegicus [2]): 71 mmHg

CC1(C)Oc2ccc(C#N)cc2C(N2CCCC2)[C@@H]1O.CS(=O)(=O)O (some centres not stated)
Max fall in blood pressure (Rattus norvegicus [8]): 15 mmHg | Max fall in blood pressure (Rattus norvegicus [1]): 41 mmHg | Max fall in blood pressure (Rattus norvegicus [2]): 61 mmHg | Max fall in blood pressure (Rattus norvegicus [9]): 43 mmHg

CC1(C)Oc2cc(N)c(C#N)cc2[C@@H](N2CCCC2)[C@@H]1O
Max fall in blood pressure (Rattus norvegicus [6]): 40 mmHg | Max fall in blood pressure (Rattus norvegicus [7]): 54 mmHg | Max fall in blood pressure (Rattus norvegicus [1]): 115 mmHg

CC(=O)Nc1cc2c(cc1[N+](=O)[O-])[C@@H](N1CCCCC1)[C@H](O)C(C)(C)O2
Max fall in blood pressure (Rattus norvegicus [7]): 78 mmHg | Max fall in blood pressure (Rattus norvegicus [1]): 108 mmHg

CC1(C)Oc2cc(N)c([N+](=O)[O-])cc2[C@@H](N2CCCC2)[C@@H]1O
Max fall in blood pressure (Rattus norvegicus [6]): 47 mmHg | Max fall in blood pressure (Rattus norvegicus [7]): 122 mmHg

CC1(C)Oc2ccc(N)cc2C(N2CCCC2)[C@@H]1O.CS(=O)(=O)O (some centres not stated)
Max fall in blood pressure (Rattus norvegicus [3]): -10 mmHg | Max fall in blood pressure (Rattus norvegicus [9]): 6 mmHg

CC1(C)Oc2ccc([N+](=O)[O-])cc2C(N2CCCC2)[C@@H]1O.Cl (some centres not stated)
Max fall in blood pressure (Rattus norvegicus [1]): 32 mmHg | Max fall in blood pressure (Rattus norvegicus [2]): 52 mmHg | Max fall in blood pressure (Rattus norvegicus [9]): 52 mmHg

CC(=O)Nc1ccc2c(c1)C(N1CCCCC1)[C@H](O)C(C)(C)O2.Cl (some centres not stated)
Max fall in blood pressure (Rattus norvegicus [10]): 4 mmHg | Max fall in blood pressure (Rattus norvegicus [3]): 19 mmHg | Max fall in blood pressure (Rattus norvegicus [11]): 6 mmHg | Max fall in blood pressure (Rattus norvegicus [12]): 42 mmHg

CC1(C)Oc2cc([N+](=O)[O-])ccc2C(N2CCCC2)[C@@H]1O.Cl (some centres not stated)
Max fall in blood pressure (Rattus norvegicus [13]): 90 mmHg | Max fall in blood pressure (Rattus norvegicus [1]): 17 mmHg | Max fall in blood pressure (Rattus norvegicus [2]): 83 mmHg | Max fall in blood pressure (Rattus norvegicus [9]): 44 mmHg

CC1(C)Oc2ccc(C(N)=O)cc2C(N2CCCCC2)[C@@H]1O.Cl (some centres not stated)
Max fall in blood pressure (Rattus norvegicus [3]): 109 mmHg | Max fall in blood pressure (Rattus norvegicus [2]): 24 mmHg | Max fall in blood pressure (Rattus norvegicus [4]): 76 mmHg | Max fall in blood pressure (Rattus norvegicus [9]): 9 mmHg

Cl.NNc1nncc2ccccc12 [HYDRALAZINE HYDROCHLORIDE]
Max fall in blood pressure (Rattus norvegicus [13]): 65 mmHg | Max fall in blood pressure (Rattus norvegicus [3]): 89 mmHg | Max fall in blood pressure (Rattus norvegicus [2]): 42 mmHg | Max fall in blood pressure (Rattus norvegicus [4]): 51 mmHg | Max fall in blood pressure (Rattus norvegicus [9]): 32 mmHg | Max fall in blood pressure (Rattus norvegicus [11]): 113 mmHg

COC(=O)C1=C(C)NC(C)=C(C(=O)OC)C1c1ccccc1[N+](=O)[O-] [NIFEDIPINE]
Max fall in blood pressure (Rattus norvegicus [8]): 20 mmHg | Max fall in blood pressure (Rattus norvegicus [13]): 51 mmHg | Max fall in blood pressure (Rattus norvegicus [1]): 13 mmHg | Max fall in blood pressure (Rattus norvegicus [2]): 30 mmHg | Max fall in blood pressure (Rattus norvegicus [4]): 62 mmHg | Max fall in blood pressure (Rattus norvegicus [9]): 33 mmHg
